In data set [1] the test system is PC-3. Put plainly: Cytotoxicity against human PC3 cells after 72 hrs by MTT assay. Format: functional. The settings on record: PC-3, 72 h, read-out: ED50 (the source's name). An outline of the steps:
(§1)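 Cells seeded at 1000/well (NTUB1, PC3) or 5000/well (SV-HUC1), incubated overnight at 37 °C, then exposed to graded concentrations for 72 h. Compounds were made up in DMSO and diluted in medium to 0.1% DMSO. MTT (2 mg/mL in PBS) added for 3 h, formazan dissolved in DMSO, absorbance read at 540 nm. Viability expressed as % of control; IC50 by median-effect analysis.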
Background: Formazan colour is commonly taken as a measure of viable cells.

Data set [2] is described as follows: Cytotoxicity against human NTUB1 cells after 72 hrs by MTT assay. The settings on record: NTUB1, 72 h, read-out: ED50 (the source's name). Format: functional. An outline of the steps: as §1
In data set [3] the test system is NTUB1. In words: Induction of ROS production in human NTUB1 cells using H2DCFDA staining after 24 hrs by flow cytometry analysis. Format: functional, cell-based. The essentials: (§2)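 NTUB1 cells treated 24 h with compounds, 20 µM cisplatin or 1 mM NAC. 10 µM H₂DCFDA added 30 min before harvest. Cells trypsinized, washed with PBS, and DCF green fluorescence read at once by FACScan flow cytometry through a 525-nm band-pass filter. Increase expressed with control set at 0%; three independent experiments.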

For data set [4], the system named is NTUB1. Put plainly: Increase of p53 protein expression in human NTUB1 cells at 10 to 20 uM after 24 hrs by Western blot analysis. Format: functional, cell-based. The essentials:
(§3)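 NTUB1 cells exposed 24 h, trypsinized, and resuspended in PBS. Lysed by boiling twice for 10 min in 2× sample buffer, separated by SDS–PAGE, and semi-dry blotted to nitrocellulose. Membranes blocked in 5% skimmed milk in TBST, probed with primary antibodies overnight at 4 °C, then secondary antibody 1 h at room temperature. ECL chemiluminescence detection; GAPDH as internal control.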
On the technique in general: Immunoblotting shows a protein as a band on a membrane.

Data set [5] in a line: Decrease of Bax protein expression in human NTUB1 cells at 10 to 20 uM after 24 hrs by Western blot analysis. Format: functional, cell-based. The essentials:
as §3

A short description of data set [6]: Cell cycle arrest in human NTUB1 cells assessed as accumulation at G2/M phase at 20 uM after 24 hrs using propidium iodide staining by flow cytometry analysis (reference value: 18.61%). Format: functional, cell-based. An outline of the steps:
(§4)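 3 × 10⁵ NTUB1 cells per 6-cm dish, treated 24 h (medium-only control). Cells then stained with 50 µg/mL propidium iodide plus 50 µg/mL RNase A in PBS, 30 min at room temperature. DNA content read by FACScan flow cytometry; sub-G1 content taken as apoptosis. Values are mean ± SD of four independent experiments.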
In general terms: Flow cytometry measures light scatter and fluorescence of single cells or particles in a stream.

The subject of data set [7] is NTUB1. In words: Induction of up-regulation p21 expression in human NTUB1 cells at 10 uM after 24 hrs by Western blot analysis. Format: functional, cell-based. The essentials:
as §3

A short description of data set [8]: Cytotoxicity against human SV-HUC1 cells at 3 to 10 uM after 72 hrs by MTT assay. Format: cell-based. The settings on record: sv-huc1, 72 h. The essentials: as §1
Data set [9] has as its system NTUB1. In words: Induction of up-regulation cyclin B1 expression in human NTUB1 cells at 20 uM after 24 hrs by Western blot analysis. Format: functional, cell-based. An outline of the steps:
as §3

Data set [10] is described as follows: Cytotoxicity against human NTUB1 cells assessed as cell viability at 10 uM after 72 hrs by MTT assay relative to control. The settings on record: NTUB1, 72 h, read-out: Activity. Format: functional. An outline of the steps:
as §1

A short description of data set [11]: Cytotoxicity against human NTUB1 cells assessed as cell viability at 20 uM after 72 hrs by MTT assay relative to control. Format: functional. The settings on record: NTUB1, 72 h, read-out: Activity. The essentials: as §1
Data set [12] can be described thus: Cell cycle arrest in human NTUB1 cells assessed as accumulation at sub-G1 phase at 10 uM after 24 hrs using propidium iodide staining by flow cytometry analysis (reference value: 1.96%). Format: functional, cell-based. The essentials: as §4
The test system of data set [13] is NTUB1. Put plainly: Induction of ROS production in human NTUB1 cells using H2DCFDA staining at 20 uM after 24 hrs by flow cytometry analysis in presence of 1 mM of NAC. Format: functional, cell-based.
Data set [14] can be described thus: Cell cycle arrest in human NTUB1 cells assessed as accumulation at sub-G1 phase at 20 uM after 24 hrs using propidium iodide staining by flow cytometry analysis (reference value: 1.96%). Format: functional, cell-based. An outline of the steps:
as §4

Data set [15] in a line: Cell cycle arrest in human NTUB1 cells assessed as accumulation at G2/M phase at 10 uM after 24 hrs using propidium iodide staining by flow cytometry analysis (reference value: 18.61%). Format: functional, cell-based. An outline of the steps: as §4
Data set [16] in a line: Cell cycle arrest in human NTUB1 cells assessed as accumulation at S phase at 10 uM after 24 hrs using propidium iodide staining by flow cytometry analysis (reference value: 22.61%). Format: functional, cell-based. The essentials: as §4
The nature of data set [17]: Cell cycle arrest in human NTUB1 cells assessed as accumulation at G1 phase at 10 uM after 24 hrs using propidium iodide staining by flow cytometry analysis (reference value: 56.06%). Format: functional, cell-based. The essentials:
as §4

Data set [18] is described as follows: Cytotoxicity against human NTUB1 cells assessed as cell viability at 10 uM after 72 hrs by MTT assay relative to control in presence of 1 mM of NAC. Format: functional. The essentials: (§5)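 NTUB1 cells seeded at 1000/well, incubated overnight, then exposed 72 h to 1 mM NAC alone or to compound with NAC. MTT added for 3 h, formazan dissolved in DMSO, absorbance read at 540 nm. Viability expressed relative to untreated control; mean ± SD (n = 3) from one experiment in triplicate.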

A short description of data set [19]: Cytotoxicity against human NTUB1 cells assessed as cell viability at 20 uM after 72 hrs by MTT assay relative to control in presence of 1 mM of NAC. Format: functional. The essentials:
as §5

Data set [20] in a line: Cell cycle arrest in human NTUB1 cells assessed as accumulation at S phase at 20 uM after 24 hrs using propidium iodide staining by flow cytometry analysis (reference value: 22.61%). Format: functional, cell-based. The essentials:
as §4

The test system of data set [21] is NTUB1. Put plainly: Induction of down-regulation cyclin B1 expression in human NTUB1 cells at 10 uM after 24 hrs by Western blot analysis. Format: functional, cell-based. The essentials:
as §3

For data set [22], the system named is NTUB1. Put plainly: Induction of morphological changes in human NTUB1 cells assessed as increase of tetraploid DNA level using DAPI staining at 20 uM after 24 hrs by immunofluorescence microscopic analysis. Format: functional, cell-based. An outline of the steps:
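3 × 10⁵ NTUB1 cells per 6-cm dish treated 24 h. Fixed in 2% formaldehyde/PBS for 20 min, then cold methanol (−20 °C) for 3 min. Stained with DAPI 1 h at room temperature in the dark and examined by fluorescence microscopy.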

Data set [23] deals with NTUB1. Put plainly: Induction of up-regulation p21 expression in human NTUB1 cells at 20 uM after 24 hrs by Western blot analysis. Format: functional, cell-based. An outline of the steps:
as §3

Data set [24] in a line: Cell cycle arrest in human NTUB1 cells assessed as accumulation at G1 phase at 20 uM after 24 hrs using propidium iodide staining by flow cytometry analysis (reference value: 56.06%). Format: functional, cell-based. An outline of the steps:
as §4

A short description of data set [25]: Cytotoxicity against human NTUB1 cells at >30 uM after 72 hrs by MTT assay. Format: functional. An outline of the steps: as §1
In data set [26] the test system is PC-3. In words: Cytotoxicity against human PC3 cells at >50 uM after 72 hrs by MTT assay. Format: functional. The essentials: as §1
A short description of data set [27]: Cytotoxicity against human NTUB1 cells at >50 uM after 72 hrs by MTT assay. Format: functional. The essentials:
as §1

The test system of data set [28] is PC-3. Put plainly: Cytotoxicity against human PC3 cells at >30 uM after 72 hrs by MTT assay. Format: functional. An outline of the steps:
as §1

A short description of data set [29]: Cytotoxicity against human NTUB1 cells assessed as cell viability at 1 mM after 72 hrs by MTT assay relative to control. Format: functional. The settings on record: NTUB1, 72 h, read-out: Activity. An outline of the steps:
as §5

Data set [30] has as its system NTUB1. Put plainly: Induction of ROS production in human NTUB1 cells using H2DCFDA staining at 1 mM after 24 hrs by flow cytometry analysis. Format: functional, cell-based. The essentials:
as §2

Calls of active or inactive are those of the source. No cut-off for these calls is given here. Where only a bound is given, the exact number is not on record here.

The values below come from ChEMBL document CHEMBL1821703, “Anthraquinone derivatives induce G2/M cell cycle arrest and apoptosis in NTUB1 cells” (Bioorg Med Chem, 2011).

As for `O=C1c2ccccc2C(=O)c2c(O)cc(OCCCNC3CCCCC3)cc21`, the EC50 in data set [1] amounted to 9.12 µM; in data set [2], 8.37 µM.

Consider `O=C1c2ccccc2C(=O)c2c(O)cc(OCCCN3CCOCC3)cc21`, for which the outcome in [3] was Active. In addition, the EC50 in data set [1] is 17.7 µM; in [2], 20.4 µM.

Regarding `CC(O)CNCCCOc1cc(O)c2c(c1)C(=O)c1ccccc1C2=O` (configuration not stated), the EC50 in data set [1] turned out to be 9.07 µM; in data set [2], 12 µM.

For `O=C1c2ccccc2C(=O)c2c(O)cc(OCCCN3CCCC3)cc21`, the outcome in data set [4], in [5], in data set [7], in data set [9], in data set [3] and in data set [21] was Active. Besides, the outcome in [22] and in data set [23] was Active. The Activity in data set [6] is 29.6%; in data set [8], “Non-toxic”; in data set [12] it was 2.47%; in data set [14] it was 4.69%; in [15] it was 19.2%; in [16] it was 25.3%. Further, the Activity came to 51.4% in data set [17]; 57.4% in [18]; 17.1% in [19]; 21.9% in [20]; 36.6% in [24]. In addition, the viability at 10 µM in data set [10] was 57%. Further, the viability at 20 µM in data set [11] was found to be 13.1%. The figures for the EC50 in data set [1] and in data set [2] were 7.64 µM and 9.72 µM, respectively. For the same compound, the outcome in data set [13] was inactive.

Consider `CN1CCN(CCCOc2cc(O)c3c(c2)C(=O)c2ccccc2C3=O)CC1`, for which the “inhibition (INH)” value in data set [25] came to 15.54%; in data set [26], 44.36%. In addition, the EC50 in data set [1] was over 50 µM; in data set [2], over 30 µM.

As for `CN(CCO)CCCOc1cc(O)c2c(c1)C(=O)c1ccccc1C2=O`, the EC50 in data set [1] came to 8.89 µM; in data set [2], 12.3 µM.

Consider `O=C1c2ccccc2C(=O)c2c(O)cc(OCCCN3CCN(CCO)CC3)cc21`, for which the EC50 in data set [1] and in [2] was over 50 µM each time. For the same compound, the “inhibition (INH)” value is 18.54% in data set [26] and 18.75% in [27].

As to `CCNCCCOc1ccc2c(c1)C(=O)c1ccccc1C2=O`, the EC50 in data set [1] turned out to be 22.9 µM; in data set [2] it was 24.4 µM.

In the case of `CCCNCCCOc1cc(O)c2c(c1)C(=O)c1ccccc1C2=O`, the EC50 in data set [1] is 14 µM; in data set [2], 18.9 µM.

Regarding `CCOC(=O)N1CCN(CCCOc2cc(O)c3c(c2)C(=O)c2ccccc2C3=O)CC1`, the outcome in data set [3] was Active. Further, the figures for the EC50 in [1] and in data set [2] were over 30 µM and 50.9 µM, respectively. For the same compound, in data set [28], the “inhibition (INH)” value was 12.44%.

`O=C1c2ccccc2C(=O)c2c(O)cc(OCCCN3CCCCC3)cc21`: the figures for the EC50 in data set [1] and in [2] were 28.5 µM and 32.6 µM, respectively.

As for `CCNCCCOc1cc(O)c2c(c1)C(=O)c1ccccc1C2=O`, the EC50 in [1] and in data set [2] was over 50 µM throughout. For the same compound, the “inhibition (INH)” value in [26] is 19.2%; in [27] it was 23.2%.

Regarding `CC(=O)N[C@@H](CS)C(=O)O` [ACETYLCYSTEINE], the viability at 1000 µM in [29] stood at 96.3%. The result in data set [30] was inactive.
